One test addresses Histamine H1 receptor (Homo sapiens, UniProt P35367).
The target in a further test is Histamine H2 receptor (Homo sapiens, UniProt P25021). Description: Displacement of [3H]UR-DE257 from human histamine H2 receptor stably expressed in baculovirus infected Sf9 cell membrane co-expressing RG-Salpha S incubated for 60 mins by scintillation counting analysis. The test is classed as cell membranes.
Another test deals with Histamine H4 receptor (Homo sapiens, UniProt Q9H3N8).
For another test, the target named is Histamine H3 receptor (Homo sapiens, UniProt Q9Y5N1). Description: Displacement of [3H]UR-PI294 from human histamine H3 receptor stably expressed in baculovirus infected Sf9 cell membrane co-expressing G-alphai2 and G-beta1gamma2 incubated for 60 mins by scintillation counting analysis. The test is classed as cell membranes. The essentials:
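hH3R + Gαi2 + Gβ1γ2 expressed in Sf9 membranes. […] Mean ± SEM from N independent experiments in triplicate.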
(Displacement assays read how much labelled ligand stays bound in the presence of the test substance.)

Some results are limits rather than exact numbers.

Broadly, the Kd is the concentration at which binding is half-saturated. Higher therefore signals weaker binding. As usually defined, the Ki is the dissociation constant of the complex between target and ligand, obtained from inhibition or displacement. A high value points to lower affinity.

Sequence of Histamine H4 receptor (Q9H3N8 whole entry): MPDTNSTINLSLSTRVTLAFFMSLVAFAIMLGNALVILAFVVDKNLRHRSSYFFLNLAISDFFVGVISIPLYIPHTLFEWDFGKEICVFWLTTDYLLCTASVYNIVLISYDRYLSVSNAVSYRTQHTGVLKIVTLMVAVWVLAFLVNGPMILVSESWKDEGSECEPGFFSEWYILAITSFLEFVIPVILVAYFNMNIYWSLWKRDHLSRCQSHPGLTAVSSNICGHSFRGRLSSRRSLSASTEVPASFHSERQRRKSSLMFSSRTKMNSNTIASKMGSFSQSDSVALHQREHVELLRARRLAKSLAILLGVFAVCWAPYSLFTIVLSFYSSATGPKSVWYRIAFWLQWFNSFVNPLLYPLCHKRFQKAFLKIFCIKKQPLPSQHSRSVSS
Sequence of Histamine H2 receptor (P25021 whole entry): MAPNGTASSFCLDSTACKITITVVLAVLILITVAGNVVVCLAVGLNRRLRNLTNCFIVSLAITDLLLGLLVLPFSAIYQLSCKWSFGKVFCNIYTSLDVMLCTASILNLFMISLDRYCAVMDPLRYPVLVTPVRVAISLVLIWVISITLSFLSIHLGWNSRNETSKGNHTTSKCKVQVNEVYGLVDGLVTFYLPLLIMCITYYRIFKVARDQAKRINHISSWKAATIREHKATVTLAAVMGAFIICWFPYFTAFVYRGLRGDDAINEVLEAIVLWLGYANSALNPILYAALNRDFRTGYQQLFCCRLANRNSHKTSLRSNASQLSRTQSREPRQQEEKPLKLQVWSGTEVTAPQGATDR
Sequence of Histamine H1 receptor (P35367 whole entry): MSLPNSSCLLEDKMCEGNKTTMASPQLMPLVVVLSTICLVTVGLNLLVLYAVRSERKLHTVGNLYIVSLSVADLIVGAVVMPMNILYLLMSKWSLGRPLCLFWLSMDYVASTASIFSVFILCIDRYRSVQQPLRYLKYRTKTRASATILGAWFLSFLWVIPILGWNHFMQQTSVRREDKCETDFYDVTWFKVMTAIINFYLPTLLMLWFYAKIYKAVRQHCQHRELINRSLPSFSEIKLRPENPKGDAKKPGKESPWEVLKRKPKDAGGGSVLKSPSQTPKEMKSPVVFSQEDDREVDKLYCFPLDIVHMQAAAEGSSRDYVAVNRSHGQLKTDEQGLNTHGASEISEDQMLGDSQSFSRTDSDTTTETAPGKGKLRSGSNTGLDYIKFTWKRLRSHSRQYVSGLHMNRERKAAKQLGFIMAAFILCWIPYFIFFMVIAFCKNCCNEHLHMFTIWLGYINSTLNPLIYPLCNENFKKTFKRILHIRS
Sequence of Histamine H3 receptor (Q9Y5N1 whole entry): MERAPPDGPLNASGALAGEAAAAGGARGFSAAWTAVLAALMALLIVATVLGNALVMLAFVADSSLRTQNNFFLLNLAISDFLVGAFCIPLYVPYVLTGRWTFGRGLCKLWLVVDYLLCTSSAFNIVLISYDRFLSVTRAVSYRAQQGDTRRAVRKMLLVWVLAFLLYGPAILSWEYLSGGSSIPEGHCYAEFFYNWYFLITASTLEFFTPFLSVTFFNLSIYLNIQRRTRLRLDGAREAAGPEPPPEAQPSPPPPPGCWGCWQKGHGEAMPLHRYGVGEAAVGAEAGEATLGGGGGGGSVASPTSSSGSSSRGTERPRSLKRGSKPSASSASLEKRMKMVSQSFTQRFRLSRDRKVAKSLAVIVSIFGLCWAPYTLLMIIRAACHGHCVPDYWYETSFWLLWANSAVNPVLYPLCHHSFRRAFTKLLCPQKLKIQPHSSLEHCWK

Regarding `N/C(=N\C(=O)NCCCCCCCCNC(=O)/N=C(\N)NCCCc1nnc(N)s1)NCCCc1nnc(N)s1`, the Kd at Histamine H1 receptor came out at 4.5 nM; on Histamine H4 receptor, 16 nM. Besides, the inhibitory constant (Ki) on Histamine H1 receptor is 1820 nM; at Histamine H2 receptor, 4.79 nM; at Histamine H4 receptor, 8910 nM; on Histamine H3 receptor it was 6920 nM.
`Cc1ccc(CC(C)CNC(=O)/N=C(\N)NCCCc2nnc(N)o2)cc1` (stereo not drawn): the dissociation constant Kd on Histamine H1 receptor came out at 4.5 nM; at Histamine H4 receptor, 16 nM. Moreover, the Ki at Histamine H1 receptor is 2690 nM; on Histamine H2 receptor, 676 nM; on Histamine H4 receptor, over 10000 nM; at Histamine H3 receptor, 9120 nM.
Turning to `Cc1nc(N)sc1-c1cccc(N/C(N)=N/C(=O)NCc2ccccc2)c1`, the dissociation constant Kd at Histamine H1 receptor turned out to be 4.5 nM; on Histamine H4 receptor, 16 nM. Moreover, the Ki was 7240 nM on Histamine H1 receptor, 302 nM at Histamine H2 receptor, over 10000 nM on Histamine H4 receptor and over 10000 nM on Histamine H3 receptor.
With `Cc1nc(N)sc1-c1ccc(N/C(N)=N/C(=O)NCC(C)C2CCCCC2)cc1` (stereo not drawn), the Kd at Histamine H1 receptor is 4.5 nM; on Histamine H4 receptor it was 16 nM. The inhibition constant (Ki) on Histamine H1 receptor was 2880 nM; on Histamine H2 receptor, 309 nM; at Histamine H4 receptor, 7760 nM; on Histamine H3 receptor, 5620 nM.
On to `C[C@@H](NC(=O)/N=C(\N)NCCCc1c[nH]cn1)c1ccccc1`, for which the equilibrium dissociation constant (Kd) at Histamine H1 receptor came out at 4.5 nM; at Histamine H4 receptor, 16 nM. For the same molecule, the Ki on Histamine H1 receptor is 3980 nM; at Histamine H2 receptor, 6.17 nM; on Histamine H4 receptor, 8.51 nM; on Histamine H3 receptor it was 1.7 nM.
For the molecule `Cc1nnc(CCCN/C(N)=N/C(=O)NCCCCCCCCN)s1`, the equilibrium dissociation constant (Kd) on Histamine H1 receptor worked out at 4.5 nM; on Histamine H4 receptor, 16 nM. Moreover, the inhibitory constant (Ki) was 309 nM on Histamine H1 receptor, 1820 nM on Histamine H2 receptor, over 10000 nM on Histamine H4 receptor and 11700 nM on Histamine H3 receptor.
Take `Cc1nc(N)oc1CCCN/C(N)=N/C(=O)NCc1ccccc1`: the values for the dissociation constant Kd on Histamine H1 receptor and on Histamine H4 receptor were 4.5 nM and 16 nM, respectively. In addition, the Ki on Histamine H1 receptor is 8910 nM; on Histamine H2 receptor it was 389 nM; at Histamine H4 receptor, over 10000 nM; on Histamine H3 receptor it was over 10000 nM.
`Cc1ccc(CC(C)CNC(=O)/N=C(\N)Nc2cccc(-c3sc(N)nc3C)c2)cc1` (stereo not drawn): the dissociation constant (Kd) was found to be 4.5 nM on Histamine H1 receptor and 16 nM at Histamine H4 receptor. The Ki was 5250 nM at Histamine H1 receptor, 234 nM at Histamine H2 receptor, 7410 nM on Histamine H4 receptor and 12900 nM on Histamine H3 receptor.
On to `C[C@@H](NC(=O)/N=C(\N)NCCCn1cc(CN(C)C)nn1)c1ccccc1`, for which the Kd on Histamine H1 receptor came out at 4.5 nM; at Histamine H4 receptor, 16 nM. Also, the Ki on Histamine H1 receptor was over 10000 nM; on Histamine H2 receptor, 4470 nM; on Histamine H4 receptor, over 10000 nM; on Histamine H3 receptor, 10200 nM.
As for `Cc1nc(N)sc1-c1cccc(N/C(N)=N/C(=O)NCCCCCCNC(=O)/N=C(\N)Nc2cccc(-c3sc(N)nc3C)c2)c1`, the figures for the dissociation constant Kd on Histamine H1 receptor and at Histamine H4 receptor were 4.5 nM and 16 nM, respectively. Besides, the inhibition constant (Ki) on Histamine H1 receptor was 1450 nM; on Histamine H2 receptor it was 380 nM; on Histamine H4 receptor, 2340 nM; on Histamine H3 receptor, 708 nM.
In the case of `Cc1nnc(CCCN/C(N)=N/C(=O)NCc2ccccc2)s1`, the Kd on Histamine H1 receptor is 4.5 nM; at Histamine H4 receptor, 16 nM. Further, the Ki at Histamine H1 receptor was 10700 nM; on Histamine H2 receptor, 5620 nM; at Histamine H4 receptor, over 10000 nM; at Histamine H3 receptor it was over 10000 nM.
As for `Cc1nc(N)sc1-c1ccc(N/C(N)=N/C(=O)NCCCCCCNC(=O)/N=C(\N)Nc2ccc(-c3sc(N)nc3C)cc2)cc1`, the Kd at Histamine H1 receptor worked out at 4.5 nM; on Histamine H4 receptor, 16 nM. Besides, the Ki is 2140 nM at Histamine H1 receptor, 347 nM on Histamine H2 receptor, 2140 nM at Histamine H4 receptor and 1950 nM on Histamine H3 receptor.
As for `Cc1nc(N)sc1-c1cccc(N/C(N)=N/C(=O)NCC(C)CCCc2ccccc2)c1` (stereo not drawn), the Kd amounted to 4.5 nM at Histamine H1 receptor and 16 nM on Histamine H4 receptor. In addition, the Ki is 13200 nM at Histamine H1 receptor, 234 nM at Histamine H2 receptor, 7080 nM on Histamine H4 receptor and 10700 nM at Histamine H3 receptor.

For the origin of these results see ChEMBL document CHEMBL5149991 (J Med Chem, 2021).
